The values below come from ChEMBL document CHEMBL1268902, “9-Dihydroerythromycin ethers as motilin agonists--developing structure-activity relationships for potency and safety” (Bioorg Med Chem, 2010).

Data set [1] can be described thus: Induction of contraction in rabbit smooth muscle. It counts as functional, tissue-based, Oryctolagus cuniculus, Muscle tissue. The method in brief:
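Rabbit smooth muscle contractility assay; EC50 taken as the concentration giving 50% of maximal possible contraction.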

A further data set deals with Streptococcus pneumoniae. The data set is described as follows: Antibacterial activity against erythromycin-sensitive Streptococcus pneumoniae ATCC 6301. It counts as functional. Summed up: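 MIC determined by growth inhibition; routine screening used the highly erythromycin-sensitive strain S. pneumoniae ATCC6301.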
In data set [2] the target is T1, hERG (KCNH2) (Homo sapiens, UniProt Q12809). The data set is described as follows: Inhibition of human ERG at 30 uM.
T1 sequence (Q12809 whole entry): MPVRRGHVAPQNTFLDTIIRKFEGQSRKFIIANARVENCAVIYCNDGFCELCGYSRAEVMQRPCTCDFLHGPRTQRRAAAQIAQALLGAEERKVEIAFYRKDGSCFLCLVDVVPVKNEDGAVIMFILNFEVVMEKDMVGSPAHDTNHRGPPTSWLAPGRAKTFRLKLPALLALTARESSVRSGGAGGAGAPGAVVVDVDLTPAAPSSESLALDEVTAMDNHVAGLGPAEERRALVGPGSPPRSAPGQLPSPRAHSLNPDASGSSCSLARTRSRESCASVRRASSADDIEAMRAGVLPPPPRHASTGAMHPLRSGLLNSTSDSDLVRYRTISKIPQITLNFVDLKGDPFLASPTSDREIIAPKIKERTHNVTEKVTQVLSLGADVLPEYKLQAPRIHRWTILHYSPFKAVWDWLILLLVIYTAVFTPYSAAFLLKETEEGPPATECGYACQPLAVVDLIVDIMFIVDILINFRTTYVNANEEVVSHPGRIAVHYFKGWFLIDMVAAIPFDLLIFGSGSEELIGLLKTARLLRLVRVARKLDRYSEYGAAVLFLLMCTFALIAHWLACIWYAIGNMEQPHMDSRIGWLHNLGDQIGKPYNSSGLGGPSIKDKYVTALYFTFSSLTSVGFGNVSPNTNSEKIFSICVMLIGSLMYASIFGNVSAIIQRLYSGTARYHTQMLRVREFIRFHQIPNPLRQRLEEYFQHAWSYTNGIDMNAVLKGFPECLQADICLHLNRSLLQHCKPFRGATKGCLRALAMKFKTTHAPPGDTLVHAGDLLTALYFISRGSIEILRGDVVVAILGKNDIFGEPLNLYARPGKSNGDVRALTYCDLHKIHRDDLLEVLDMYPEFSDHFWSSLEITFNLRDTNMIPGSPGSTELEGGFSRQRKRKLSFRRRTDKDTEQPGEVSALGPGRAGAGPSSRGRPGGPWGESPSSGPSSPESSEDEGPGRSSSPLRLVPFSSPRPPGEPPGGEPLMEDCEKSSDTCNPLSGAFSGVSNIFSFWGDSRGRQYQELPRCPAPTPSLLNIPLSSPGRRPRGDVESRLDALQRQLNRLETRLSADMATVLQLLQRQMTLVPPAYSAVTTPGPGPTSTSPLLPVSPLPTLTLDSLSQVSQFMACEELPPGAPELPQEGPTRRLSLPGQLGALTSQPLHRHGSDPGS
In data set [3] the target is T1, hERG (KCNH2). Nature of the data set: Inhibition of human ERG at 300 uM.
A short description of data set [4]: Induction of contraction in rabbit smooth muscle at EC90 concentration after three cycles of administration and washout measured after 4th dose. The format is functional, Oryctolagus cuniculus, Muscle tissue. The method in brief:
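Rabbit smooth muscle contractility; drug applied at EC90 concentration through three cycles of administration and washout, tachyphylaxis reported as % contractility response then obtained.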

In brackets after ≈: the same amount, converted by molar mass.

In turn, `CC[C@H]1OC(=O)[C@H](C)[C@@H](O[C@H]2C[C@@](C)(OC)[C@@H](O)[C@H](C)O2)[C@H](C)[C@@H](O[C@@H]2O[C@H](C)C[C@H](N(C)C(C)C)[C@H]2O)[C@](C)(O)C[C@@H](C)[C@H](OCCNC(=N)N)[C@H](C)[C@@H](O)[C@]1(C)O` displayed an EC50 in data set [1] of 3600 nM. This counts as single-digit micromolar.
In data set [1], `CCNC(=S)NCCO[C@@H]1[C@H](C)[C@@H](O)[C@](C)(O)[C@@H](CC)OC(=O)[C@H](C)[C@@H](O[C@H]2C[C@@](C)(OC)[C@@H](O)[C@H](C)O2)[C@H](C)[C@@H](O[C@@H]2O[C@H](C)C[C@H](N(C)C(C)C)[C@H]2O)[C@](C)(O)C[C@H]1C` yielded an EC50 of 220 nM. In addition, in the data set on Streptococcus pneumoniae, the MIC was more than 120 µg/mL. On hERG (KCNH2) [2], this compound gave an inhibition at 30 µM of 36%. At hERG (KCNH2) [3], this compound had an inhibition at 300 µM of 88%.
Consider `CC[C@H]1OC(=O)[C@H](C)[C@@H](O[C@H]2C[C@@](C)(OC)[C@@H](O)[C@H](C)O2)[C@H](C)[C@@H](O[C@@H]2O[C@H](C)C[C@H](N(C)C(C)C)[C@H]2O)[C@](C)(O)C[C@@H](C)[C@H](OCc2cc(C)on2)[C@H](C)[C@@H](O)[C@]1(C)O`, for which, in data set [1], the EC50 is 110 nM. In addition, the MIC against Streptococcus pneumoniae was 128 µg/mL (≈ 149 µM). This compound also gave an Activity in data set [4] of 78%. At hERG (KCNH2) [2], this compound gave an inhibition at 30 µM of 45%. Further, on hERG (KCNH2) [3], the inhibition at 300 µM turned out to be 90%.
In data set [1], `CC[C@H]1OC(=O)[C@H](C)[C@@H](O[C@H]2C[C@@](C)(OC)CC(C)O2)[C@H](C)[C@@H](O[C@@H]2O[C@H](C)C[C@H](N(C)CC)[C@H]2O)C2(C)CC(C)=C(O2)[C@H](C)[C@@H](O)[C@H]1C` (single isomer, unassigned) had an EC50 of 7 nM. The Activity in data set [4] is 22%.
In the same order, the values of `CC[C@H]1OC(=O)[C@H](C)[C@@H](O[C@H]2C[C@@](C)(OC)[C@@H](O)[C@H](C)O2)[C@H](C)[C@@H](O[C@@H]2O[C@H](C)C[C@H](N(C)C(C)C)[C@H]2O)[C@](C)(O)C[C@@H](C)[C@H](O)[C@H](C)[C@@H](O)[C@]1(C)O` [3 9-DIHYDRO-N-DESMETHYL-N-ISOPROPYLERYTHROMYCIN A] are 260 nM and 85%.
Turning to `CCOC(=O)NCCO[C@@H]1[C@H](C)[C@@H](O)[C@](C)(O)[C@@H](CC)OC(=O)[C@H](C)[C@@H](O[C@H]2C[C@@](C)(OC)[C@@H](O)[C@H](C)O2)[C@H](C)[C@@H](O[C@@H]2O[C@H](C)C[C@H](N(C)C(C)C)[C@H]2O)[C@](C)(O)C[C@H]1C`, in data set [1], the midpoint of the response, the EC50, lay at 100 nM. In the data set with Streptococcus pneumoniae, the lowest concentration to inhibit growth (MIC) was 64 µg/mL (≈ 72.8 µM). Moreover, the inhibition at 30 µM against hERG (KCNH2) [2] amounted to 67%. On hERG (KCNH2) [3], the inhibition at 300 µM was found to be 100%.
In the same order, the values of `CC[C@H]1OC(=O)[C@H](C)[C@@H](O[C@H]2C[C@@](C)(OC)[C@@H](O)[C@H](C)O2)[C@H](C)[C@@H](O[C@@H]2O[C@H](C)C[C@H](N(C)C(C)C)[C@H]2O)[C@](C)(O)C[C@@H](C)[C@H](OCCNC(C)C)[C@H](C)[C@@H](O)[C@]1(C)O` are 2000 nM, 64 µg/mL (≈ 75.4 µM), 40% and 93%.
For the compound `CCCNC(=S)NCCO[C@@H]1[C@H](C)[C@@H](O)[C@](C)(O)[C@@H](CC)OC(=O)[C@H](C)[C@@H](O[C@H]2C[C@@](C)(OC)[C@@H](O)[C@H](C)O2)[C@H](C)[C@@H](O[C@@H]2O[C@H](C)C[C@H](N(C)C(C)C)[C@H]2O)[C@](C)(O)C[C@H]1C`, the EC50 in data set [1] worked out at 210 nM. The compound also showed an MIC in the data set on Streptococcus pneumoniae of 128 µg/mL (≈ 141 µM). This compound also gave an inhibition at 30 µM at hERG (KCNH2) [2] of 53%. The same compound returned an inhibition at 300 µM on hERG (KCNH2) [3] of 100%.
In turn, `CC[C@H]1OC(=O)[C@H](C)[C@@H](O[C@H]2C[C@@](C)(OC)[C@@H](O)[C@H](C)O2)[C@H](C)[C@@H](O[C@@H]2O[C@H](C)C[C@H](N(C)C(C)C)[C@H]2O)[C@](C)(O)C[C@@H](C)[C@H](OCc2c[nH]cn2)[C@H](C)[C@@H](O)[C@]1(C)O` registered an EC50 in data set [1] of 63 nM. Further, 30 µM produced 48% inhibition against hERG (KCNH2) [2]. In addition, 300 µM produced 98% inhibition against hERG (KCNH2) [3].
`CC[C@H]1OC(=O)[C@H](C)[C@@H](O[C@H]2C[C@@](C)(OC)[C@@H](O)[C@H](C)O2)[C@H](C)[C@@H](O[C@@H]2O[C@H](C)C[C@H](N(C)C)[C@H]2O)[C@](C)(O)C[C@@H](C)C(=O)[C@H](C)[C@@H](O)[C@]1(C)O` [ERYTHROMYCIN] displayed an EC50 in data set [1] of 1200 nM. In data set [4], this compound came in with an Activity of 97%.
In data set [1], `CC[C@H]1OC(=O)[C@H](C)[C@@H](O[C@H]2C[C@@](C)(OC)[C@@H](O)[C@H](C)O2)[C@H](C)[C@@H](O[C@@H]2O[C@H](C)C[C@H](N(C)C(C)C)[C@H]2O)[C@](C)(O)C[C@@H](C)[C@H](OCc2nccs2)[C@H](C)[C@@H](O)[C@]1(C)O` displayed an EC50 of 290 nM. Besides, the MIC with Streptococcus pneumoniae stood at 128 µg/mL (≈ 149 µM). The compound also had an inhibition at 30 µM at hERG (KCNH2) [2] of 61%. Also, the inhibition at 300 µM against hERG (KCNH2) [3] was 100%.
In the same order, the values of `CC[C@H]1OC(=O)[C@H](C)[C@@H](O[C@H]2C[C@@](C)(OC)[C@@H](O)[C@H](C)O2)[C@H](C)[C@@H](O[C@@H]2O[C@H](C)C[C@H](N(C)C(C)C)[C@H]2O)[C@](C)(O)C[C@@H](C)[C@H](OCc2csc(C)n2)[C@H](C)[C@@H](O)[C@]1(C)O` are 480 nM, 128 µg/mL (≈ 146 µM), 63% and 100%.
In data set [1], `CC[C@H]1OC(=O)[C@H](C)[C@@H](O[C@H]2C[C@@](C)(OC)C[C@H](C)O2)[C@H](C)[C@@H](O[C@@H]2O[C@H](C)C[C@H](N(C)C(C)C)[C@H]2O)[C@]2(C)CC(C)=C(O2)[C@H](C)C(=O)[C@]1(C)OC` came in with an EC50 of 11 nM. The Activity in data set [4] is reported as 9%. The compound also yielded an inhibition at 30 µM on hERG (KCNH2) [2] of 84%. Besides, the inhibition at 300 µM on hERG (KCNH2) [3] came out at 100%.
In turn, `CC[C@H]1OC(=O)[C@H](C)[C@@H](O[C@H]2C[C@@](C)(OC)[C@@H](O)[C@H](C)O2)[C@H](C)[C@@H](O[C@@H]2O[C@H](C)C[C@H](N(C)C(C)C)[C@H]2O)[C@](C)(O)C[C@@H](C)[C@H](OCC(=O)NC)[C@H](C)[C@@H](O)[C@]1(C)O` returned an EC50 in data set [1] of 58 nM. For the same compound, 128 µg/mL (≈ 153 µM) was the least that counted as inhibitory with Streptococcus pneumoniae (MIC). The Activity in data set [4] turned out to be 89%.
On to `CC[C@H]1OC(=O)[C@H](C)[C@@H](O[C@H]2C[C@@](C)(OC)[C@@H](O)[C@H](C)O2)[C@H](C)[C@@H](O[C@@H]2O[C@H](C)C[C@H](N(C)C(C)C)[C@H]2O)[C@](C)(O)C[C@@H](C)[C@H](OCc2ccncc2)[C@H](C)[C@@H](O)[C@]1(C)O`, for which the EC50 in data set [1] is 420 nM. In addition, in the data set on Streptococcus pneumoniae, the MIC was 128 µg/mL (≈ 150 µM). The same compound returned an inhibition at 30 µM at hERG (KCNH2) [2] of 68%. Further, testing at 300 µM at hERG (KCNH2) [3] gave an inhibition of 100%.
Consider `CC[C@H]1OC(=O)[C@H](C)[C@@H](O[C@H]2C[C@@](C)(OC)[C@@H](O)[C@H](C)O2)[C@H](C)[C@@H](O[C@@H]2O[C@H](C)C[C@H](N(C)C(C)C)[C@H]2O)[C@](C)(O)C[C@@H](C)[C@H](OCCNC(=O)OC)[C@H](C)[C@@H](O)[C@]1(C)O`, for which, in data set [1], the response was half-maximal at 130 nM (EC50). Further, in the data set with Streptococcus pneumoniae, the MIC was found to be 128 µg/mL (≈ 148 µM). The compound further returned an inhibition at 30 µM against hERG (KCNH2) [2] of 40%. This compound yielded an inhibition at 300 µM against hERG (KCNH2) [3] of 95%.
In the same order, the values of `CC[C@H]1OC(=O)[C@H](C)[C@@H](O[C@H]2C[C@@](C)(OC)[C@@H](O)[C@H](C)O2)[C@H](C)[C@@H](O[C@@H]2O[C@H](C)C[C@H](N(C)C(C)C)[C@H]2O)[C@](C)(O)C[C@@H](C)[C@H](OCCN)[C@H](C)[C@@H](O)[C@]1(C)O` are 2300 nM, 128 µg/mL (≈ 159 µM), 25% and 76%.
